Data: ChEMBL document CHEMBL1156112, “Discovery of 3-(1H-indol-3-yl)-4-[2-(4-methylpiperazin-1-yl)quinazolin-4-yl]pyrrole-2,5-dione (AEB071), a potent and selective inhibitor of protein kinase C isotypes” (J Med Chem, 2009)
pIC50: −log10 of the molar value.

Columns and labels:
[1] = AUC (0 to infinity) in Lewis rat at 5 mg/kg, iv; assay type: ADME, organism-based; design: time infinity, dose 5 mg/kg, route intravenous; conditions: plasma
Procedure, shortened: (§1)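 Rats dosed either 5 mg/kg iv in 75% saline (0.9%)-25% PEG400 or 20 mg/kg po in 75% water-25% PEG400. OFA or Lewis rats were used depending on the compound. Values are averages of three animals. AUC is extrapolated to infinity. Oral bioavailability (F) comes from the po and iv exposures.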

[2] = Cmax in Lewis rat at 20 mg/kg, po; assay type: ADME, organism-based; design: dose 20 mg/kg, route oral; conditions: in vivo; procedure, shortened: as §1
cells = conditions: Homo sapiens, Jurkat
[3] = Volume of distribution at steady state in Lewis rat at 5 mg/kg, iv; assay type: ADME, organism-based; design: dose 5 mg/kg, route intravenous; conditions: in vivo, read-out: Vdss; procedure, shortened: as §1
[4] = Clearance in Lewis rat at 5 mg/kg, iv; assay type: ADME, organism-based; design: dose 5 mg/kg, route intravenous; conditions: in vivo; procedure, shortened: as §1
[5] = Oral bioavailability in Lewis rat at 20 mg/kg, po; assay type: ADME, organism-based; conditions: in vivo; procedure, shortened: as §1
[6] = target: Protein kinase C beta type (Homo sapiens, UniProt P05771); test: Inhibition of PKCbeta1 by SPA
Sequence of Protein kinase C beta type (P05771 whole entry): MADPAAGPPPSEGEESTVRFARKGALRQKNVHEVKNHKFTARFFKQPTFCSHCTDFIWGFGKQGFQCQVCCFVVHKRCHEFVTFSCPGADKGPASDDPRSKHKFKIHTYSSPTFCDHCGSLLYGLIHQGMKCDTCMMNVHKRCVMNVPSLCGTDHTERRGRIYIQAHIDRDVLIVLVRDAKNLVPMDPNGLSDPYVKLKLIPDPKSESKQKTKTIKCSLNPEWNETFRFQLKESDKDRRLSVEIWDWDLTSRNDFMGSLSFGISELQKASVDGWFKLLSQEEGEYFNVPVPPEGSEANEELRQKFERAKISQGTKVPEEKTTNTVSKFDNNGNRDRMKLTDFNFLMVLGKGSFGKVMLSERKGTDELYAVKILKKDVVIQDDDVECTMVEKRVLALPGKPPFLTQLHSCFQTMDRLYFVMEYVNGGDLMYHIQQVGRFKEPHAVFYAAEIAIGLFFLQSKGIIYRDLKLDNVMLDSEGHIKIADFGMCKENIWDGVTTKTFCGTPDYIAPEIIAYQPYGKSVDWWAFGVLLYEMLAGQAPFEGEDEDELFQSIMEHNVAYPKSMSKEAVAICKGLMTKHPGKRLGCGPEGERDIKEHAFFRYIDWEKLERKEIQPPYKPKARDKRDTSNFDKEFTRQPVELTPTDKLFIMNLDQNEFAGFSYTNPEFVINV

[7] = target: Protein kinase C theta type (Homo sapiens, UniProt Q04759); test: Inhibition of PKCtheta by SPA
Sequence of Protein kinase C theta type (Q04759 whole entry): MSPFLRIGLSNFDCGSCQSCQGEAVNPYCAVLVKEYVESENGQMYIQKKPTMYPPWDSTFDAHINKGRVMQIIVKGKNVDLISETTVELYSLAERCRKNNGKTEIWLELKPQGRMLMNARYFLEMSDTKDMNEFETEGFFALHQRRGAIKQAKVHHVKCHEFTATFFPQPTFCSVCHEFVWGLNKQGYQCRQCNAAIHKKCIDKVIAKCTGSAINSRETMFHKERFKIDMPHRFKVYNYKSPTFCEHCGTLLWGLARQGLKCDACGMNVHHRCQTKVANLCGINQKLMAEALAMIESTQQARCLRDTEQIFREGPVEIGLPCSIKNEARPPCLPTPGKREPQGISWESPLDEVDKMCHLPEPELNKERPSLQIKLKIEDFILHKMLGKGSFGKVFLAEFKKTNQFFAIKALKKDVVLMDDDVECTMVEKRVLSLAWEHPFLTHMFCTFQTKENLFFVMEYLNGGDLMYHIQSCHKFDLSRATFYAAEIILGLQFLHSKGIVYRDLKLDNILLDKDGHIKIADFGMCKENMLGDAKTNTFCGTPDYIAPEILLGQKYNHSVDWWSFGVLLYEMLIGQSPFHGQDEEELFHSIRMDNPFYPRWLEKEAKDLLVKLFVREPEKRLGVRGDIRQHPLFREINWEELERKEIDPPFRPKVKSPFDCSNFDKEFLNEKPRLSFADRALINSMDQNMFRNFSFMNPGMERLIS

[8] = target: Protein kinase C alpha type (Homo sapiens, UniProt P17252); test: Inhibition of PKCalpha by SPA
[9] = AUC (0 to infinity) in Lewis rat at 20 mg/kg, po; assay type: ADME, organism-based; design: time infinity, dose 20 mg/kg, route oral; conditions: plasma; procedure, shortened: as §1
[10] = target: T1, Protein kinase C epsilon type (Homo sapiens, UniProt Q02156); test: Inhibition of PKCepsilon by SPA
T1 sequence (Q02156 whole entry): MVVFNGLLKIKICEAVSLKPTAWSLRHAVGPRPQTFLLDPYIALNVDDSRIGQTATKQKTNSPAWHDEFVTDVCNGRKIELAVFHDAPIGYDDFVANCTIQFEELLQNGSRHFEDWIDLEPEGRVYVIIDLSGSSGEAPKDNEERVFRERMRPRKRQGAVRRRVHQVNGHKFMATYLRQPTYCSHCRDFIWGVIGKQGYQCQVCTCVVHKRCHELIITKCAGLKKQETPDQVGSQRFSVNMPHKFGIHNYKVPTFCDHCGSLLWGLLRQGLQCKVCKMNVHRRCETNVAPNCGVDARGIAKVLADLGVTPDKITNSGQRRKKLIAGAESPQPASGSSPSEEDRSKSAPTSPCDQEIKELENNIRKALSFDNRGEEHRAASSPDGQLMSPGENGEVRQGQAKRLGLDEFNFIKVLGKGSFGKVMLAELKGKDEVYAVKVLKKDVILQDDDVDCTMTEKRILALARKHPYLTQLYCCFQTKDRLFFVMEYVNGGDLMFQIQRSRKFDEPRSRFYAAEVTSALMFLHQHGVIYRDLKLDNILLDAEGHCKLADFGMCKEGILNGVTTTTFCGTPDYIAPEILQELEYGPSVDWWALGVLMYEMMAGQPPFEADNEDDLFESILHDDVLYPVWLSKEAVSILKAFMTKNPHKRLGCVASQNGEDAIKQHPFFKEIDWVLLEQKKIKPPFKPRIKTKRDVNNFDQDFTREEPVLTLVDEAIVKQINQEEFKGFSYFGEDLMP

[11] = target: Protein kinase C eta type (Homo sapiens, UniProt P24723); test: Inhibition of PKCeta by SPA
Sequence of Protein kinase C eta type (P24723 whole entry): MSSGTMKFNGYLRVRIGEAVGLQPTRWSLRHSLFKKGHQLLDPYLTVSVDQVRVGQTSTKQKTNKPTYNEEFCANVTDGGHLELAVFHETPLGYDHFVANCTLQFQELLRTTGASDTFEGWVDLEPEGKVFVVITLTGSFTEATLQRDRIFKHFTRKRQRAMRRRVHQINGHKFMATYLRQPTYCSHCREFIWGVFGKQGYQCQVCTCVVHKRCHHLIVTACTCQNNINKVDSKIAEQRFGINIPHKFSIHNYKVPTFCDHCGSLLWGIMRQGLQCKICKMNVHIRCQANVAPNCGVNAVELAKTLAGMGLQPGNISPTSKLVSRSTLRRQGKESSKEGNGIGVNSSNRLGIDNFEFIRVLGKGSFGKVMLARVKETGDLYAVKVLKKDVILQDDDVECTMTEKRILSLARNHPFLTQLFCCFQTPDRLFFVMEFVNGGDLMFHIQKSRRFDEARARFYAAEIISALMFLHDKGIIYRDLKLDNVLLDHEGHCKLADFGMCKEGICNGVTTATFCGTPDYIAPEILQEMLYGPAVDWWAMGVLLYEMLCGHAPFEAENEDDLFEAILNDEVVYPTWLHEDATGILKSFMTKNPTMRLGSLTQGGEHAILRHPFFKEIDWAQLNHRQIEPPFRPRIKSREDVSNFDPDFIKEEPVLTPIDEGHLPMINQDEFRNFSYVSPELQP

[12] = Elimination half life in Lewis rat at 5 mg/kg, iv; assay type: ADME, organism-based; design: dose 5 mg/kg, route intravenous; conditions: in vivo, read-out: beta t1/2 (converted); procedure, shortened: as §1
[13] = Tmax in Lewis rat at 20 mg/kg, po; assay type: ADME, organism-based; design: dose 20 mg/kg, route oral; conditions: in vivo; procedure, shortened: as §1
[14] = target: Protein kinase C delta type (Homo sapiens, UniProt Q05655); test: Inhibition of PKCdelta by SPA
Sequence of Protein kinase C delta type (Q05655 whole entry): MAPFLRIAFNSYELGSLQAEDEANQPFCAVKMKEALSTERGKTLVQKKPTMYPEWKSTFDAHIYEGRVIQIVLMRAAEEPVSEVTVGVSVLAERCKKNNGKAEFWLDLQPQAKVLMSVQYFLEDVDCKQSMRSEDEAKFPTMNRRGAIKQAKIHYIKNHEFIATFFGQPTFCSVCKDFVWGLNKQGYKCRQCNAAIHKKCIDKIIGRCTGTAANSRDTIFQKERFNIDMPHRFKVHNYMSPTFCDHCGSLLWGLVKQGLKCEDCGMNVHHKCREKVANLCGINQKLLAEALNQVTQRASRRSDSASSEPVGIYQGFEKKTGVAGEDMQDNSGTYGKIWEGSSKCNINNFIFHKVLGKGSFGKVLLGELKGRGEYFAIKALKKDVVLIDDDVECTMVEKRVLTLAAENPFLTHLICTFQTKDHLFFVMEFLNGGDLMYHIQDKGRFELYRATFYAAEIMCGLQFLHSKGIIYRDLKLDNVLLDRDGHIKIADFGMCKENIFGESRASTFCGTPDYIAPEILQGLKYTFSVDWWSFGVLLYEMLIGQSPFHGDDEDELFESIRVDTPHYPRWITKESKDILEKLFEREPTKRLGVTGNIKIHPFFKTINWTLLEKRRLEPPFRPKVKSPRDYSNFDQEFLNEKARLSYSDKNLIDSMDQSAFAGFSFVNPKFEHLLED

An AUC(0-inf) [1] of 4320 ng·h/mL, a Cmax [2] of 242 ng/mL and a pIC50 (cells) of 7.30 were found for `CN1CCN(c2cc(C3=C(c4c[nH]c5ccccc45)C(=O)NC3=O)c3ccccc3c2)CC1` in this work. For the same compound, the Vd [3] was 12 L/kg, the clearance [4] was 19.3 mL/min/kg and the bioavailability [5] was 12%. The pIC50 [6] was 8.74, the pIC50 [7] was 8.32 and the pIC50 [8] was 9.05. It also gave an AUC(0-inf) [9] of 1990 ng·h/mL, a pIC50 [10] of 7.72 and a pIC50 [11] of 7.60. For the same compound, the half-life [12] was 4.5 h, the Tmax [13] was 2 h and the pIC50 [14] was 8.14.
